Measured values: PubChem BioAssay
Inconclusive results are not listed.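 The calls were made as follows, unless noted: active = viability increase at or above a cutoff of the median across tested compounds plus 3 SD (cut at about 8.5% in these data, passing the limit was not always enough); inconclusive = some gains above the cutoff, reason not given; inactive = the rest.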

Columns and labels:
[1] = S. cerevisiae growth inhibition in permissive medium (OD615), pilot counter-assay for S. cerevisiae lifespan shortening project, permissive growth control (AID 705;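 active = growth inhibition above 25% in both replicates, a cutoff set 3 SD above the mean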); conditions: OD615, 24 h, at 10 µM, active compounds read high
How it was run: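 assay system = Saccharomyces cerevisiae strain carrying genetically modified DeaD replicative-lifespan system | medium = SC raffinose/galactose permissive medium | dosing = 10 µM single dose, 0.25% DMSO | schedule = 24 h compound exposure at 30 °C after 4 h pre-growth | measured by = OD at 615 nm | read-out basis = growth inhibition from lowered OD615 after 24 h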

[2] = S. cerevisiae growth inhibition in restrictive medium, OD615, pilot screen, restrictive growth control, yeast lifespan reduction project (AID 706;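 active = growth inhibition above a set limit, 3 SD over mean compound inhibition, in both replicates, cut at about 43% in these data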;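 also: modified DeaD lifespan yeast strain shifted to restrictive glucose medium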); conditions: OD615, 48 h, at 10 µM, active compounds read high
How it was run: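 Buffer or medium: CSMM-D glucose medium. Material: genetically modified Saccharomyces cerevisiae, DeaD replicative lifespan assay strain. Times: 48 h compound exposure at 30 °C. Measured by: optical density at 615 nm.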

[3] = doxorubicin toxicity protection in MRP-1 cells – H69AR cells, CellTiter-Glo, duplicate, MRP-1 activator project, pilot screen (AID 807); conditions: H69AR viability with doxorubicin, CellTiter-Glo luminescence; at 10 µM; active compounds read high;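 also: compound pretreatment 18-22 h then 72 h combined with doxorubicin; 0% = doxorubicin alone and 100% = vehicle without doxorubicin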
[4] = viability of HCT116 without oncogenic beta-catenin – human colon tumor cells, pilot screen (AID 823;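 active = cell viability at or below a set limit in both duplicate runs, the limit being the all-compound median minus 4 SD, cut at about 23% in these data, passing the limit was not always enough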;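 also: 0% = wells killed by 20 µM Hyamine and 100% = untreated DMSO cell wells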); conditions: HCT116 beta-catenin knockout viability, CellTiter-Glo, 60 h; at 10 µM; active compounds read low
[5] = viability of PTEN-null HCT116 cells – cell-based, HCT116 clonal line, CellTiter-Glo, pilot screen (AID 824;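 active = viability at or below 27.92% in each of two runs, the all-compound median minus 4 SD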;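 also: 0% = 20 µM Hyamine control and 100% = vehicle cell control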); conditions: HCT116 PTEN-deleted viability, 60 h, at 10 µM, active compounds read low
[6] = RAM pathway blockade in budding yeast – dse1pr::URA3 reporter, 5-FOA selection, pilot screen (AID 869;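 active = inhibition over a set limit, the all-compound mean plus 3 SD, in both replicate runs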;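 also: 0% = DMSO wells with no growth and 100% = 10 µM 1-NA-PP1 with full growth; RAM network block rescues cells from 5-FOA so hits raise OD615 growth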); conditions: S. cerevisiae dse1pr::URA3 5-FOA growth, OD615, 2 d; at 10 µM; active compounds read high; strain carries analog-sensitive mutant Cbk1 kinase
[7] = RAM signaling pathway blockade in yeast – S. cerevisiae, Pdr1DBD-CYC8 efflux-inhibited sensitized strain, primary screen (AID 1298;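 active = RAM network inhibition above 8.4% in each of two replicates, 3 SD over the compound average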;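 also: 0% = DMSO untreated cells without growth and 100% = 10 µM 1-NA-PP1 full growth; higher means more yeast growth rescued from 5-FOA killing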); conditions: S. cerevisiae cbk1-as DSE1-URA3 strain, 5-FOA growth OD615, 2 d; at 50 µM; active compounds read high

CN(C(=O)c1ccc(=O)[nH]c1)C1(C(=O)NC2CCCCC2)CCCCC1
inactive: growth inhibition [1] -7.84% | growth inhibition [2] -8.31% | viability increase [3] -0.61% | viability [4] 95.7% | viability [5] 101% | inhibition [6] 0.78% | RAM network inhibition [7] 1.66%

Cc1nnc(NC(=O)c2oc3cc(C)c(C)cc3c2C)s1
inactive: growth inhibition [1] -3.77% | growth inhibition [2] -4.99% | viability increase [3] -0.05% | viability [4] 105% | viability [5] 99.8% | inhibition [6] 1.64% | RAM network inhibition [7] 5.7%

CCC1(C(=O)O)NC(c2cccc(OC)c2O)C2C(=O)N(c3ccccc3)C(=O)C21 (stereo not drawn)
inactive: growth inhibition [1] -6.47% | growth inhibition [2] 1.83% | viability increase [3] -2.33% | viability [4] 102% | viability [5] 93.8% | inhibition [6] 3.62% | RAM network inhibition [7] 1.14%

COC(=O)c1ccccc1NC(=O)Cn1cc2c(n1)CCC(C)C2 (stereo not drawn)
inactive: growth inhibition [1] 0.34% | growth inhibition [2] -0.81% | viability increase [3] -0.23% | viability [4] 92.9% | viability [5] 87.9% | inhibition [6] 1.79% | RAM network inhibition [7] 3.66%

COC(=O)c1coc(-c2ccc(C)cc2)c1C(=O)OC
inactive: growth inhibition [1] -4.24% | growth inhibition [2] 2% | viability increase [3] 0.08% | viability [4] 88.6% | viability [5] 95.9% | inhibition [6] 0.11% | RAM network inhibition [7] 3.96%

Cc1ccc(C)c(-n2c(Cc3cc(=O)[nH]c(=O)[nH]3)nnc2SC(C)C)c1
inactive: growth inhibition [1] 0.205% | growth inhibition [2] 11.1% | viability increase [3] -3.19% | viability [4] 97.7% | viability [5] 89.9% | inhibition [6] 1.74% | RAM network inhibition [7] 0.84%

O=C(Cn1c(=O)oc2ccccc21)N1CCN(c2ccc(N3CCOCC3)nn2)CC1
inactive: growth inhibition [1] -0.78% | growth inhibition [2] -14% | viability increase [3] -2.65% | viability [4] 101% | viability [5] 101% | inhibition [6] 1.31% | RAM network inhibition [7] 2.63%

Cc1ccc(-c2nc(CS(=O)(=O)CC(=O)N3CC(C)CC(C)C3)c(C)o2)cc1 (stereo not drawn)
inactive: growth inhibition [1] 0.15% | growth inhibition [2] 4.4% | viability increase [3] -2.57% | viability [4] 58% | viability [5] 72.8% | inhibition [6] 1.93% | RAM network inhibition [7] 3.8%

O=C(CSc1nccn1-c1cccc(Cl)c1)Nc1ccc2c(c1)OCCO2
inactive: growth inhibition [1] -11.7% | growth inhibition [2] 2.4% | viability increase [3] 6.11% | viability [4] 101% | viability [5] 93% | inhibition [6] 2.52% | RAM network inhibition [7] 3.35%

Cc1ccc(-c2nc(CS(=O)CC(=O)N3CCN(c4ncccn4)CC3)c(C)o2)cc1 (stereo not drawn)
inactive: growth inhibition [1] -0.52% | growth inhibition [2] 10.7% | viability increase [3] -2.28% | viability [4] 76.8% | viability [5] 90.2% | inhibition [6] 2.31% | RAM network inhibition [7] 4.78%

O=S(=O)(c1cccs1)n1nnc2ccccc21
inactive: growth inhibition [1] -1.66% | growth inhibition [2] -8.55% | viability increase [3] -0.18% | viability [4] 103% | viability [5] 105% | inhibition [6] 1.33% | RAM network inhibition [7] 0.48%

COC(=O)c1c(N2C(=O)CCC2=O)sc2c1CCCC2
inactive: growth inhibition [1] -1.48% | growth inhibition [2] 0.535% | viability increase [3] -2.89% | viability [4] 102% | viability [5] 93.4% | inhibition [6] 1.26% | RAM network inhibition [7] -1.57%

COC(=O)C(Cc1ccccc1)NC(=O)CSc1nc(C)cc(=O)[nH]1 (stereo not drawn)
inactive: growth inhibition [1] -8.37% | growth inhibition [2] -4.86% | viability increase [3] -2.4% | viability [4] 101% | viability [5] 91.7% | inhibition [6] 1.4% | RAM network inhibition [7] -0.21%

COC(=O)C1CCN(C(c2cccs2)c2sc3nc(C)nn3c2O)CC1 (stereo not drawn)
inactive: growth inhibition [1] -3.2% | growth inhibition [2] 1.52% | viability increase [3] -1.54% | viability [4] 102% | viability [5] 96.4% | inhibition [6] 1.68% | RAM network inhibition [7] 1.07%

O=C(NCCOC(=O)c1ccncc1)c1ccccc1
inactive: growth inhibition [1] -0.685% | growth inhibition [2] -1.32% | viability increase [3] -0.4% | viability [4] 99.2% | viability [5] 99.7% | inhibition [6] 1.27% | RAM network inhibition [7] 3.05%

COc1ccc(OC)c2[nH]c(=O)c(CCNC(=O)c3cc4ccccc4o3)cc12
inactive: growth inhibition [1] -6.5% | growth inhibition [2] -3.6% | viability increase [3] 2.38% | viability [4] 87.8% | viability [5] 94.7% | inhibition [6] 0.6% | RAM network inhibition [7] 7.96%

CC(=O)c1ccc(-n2nncc2C)cc1
inactive: growth inhibition [1] -4.02% | growth inhibition [2] -11.6% | viability increase [3] -3.63% | viability [4] 108% | viability [5] 95.6% | inhibition [6] 0.965% | RAM network inhibition [7] 2.75%

O=C(CSc1nc2ccccc2[nH]1)Nc1ccc(F)cc1
inactive: growth inhibition [1] 3.95% | growth inhibition [2] 11.3% | viability increase [3] 0.83% | viability [4] 97.7% | viability [5] 90.2% | inhibition [6] 0.255% | RAM network inhibition [7] 5.07%

COc1ccccc1C1(CC(=O)O)CCOC(C)(C)C1 (stereo not drawn)
inactive: growth inhibition [1] -2.27% | growth inhibition [2] -9.79% | viability increase [3] -1.61% | viability [4] 90.9% | viability [5] 92.2% | inhibition [6] 0.095% | RAM network inhibition [7] -1.44%

CC(=O)Nc1ccc(S(=O)(=O)NCCc2cc3c(C)ccc(C)c3[nH]c2=O)cc1
inactive: growth inhibition [1] -10.1% | growth inhibition [2] -6.53% | viability increase [3] -0.47% | viability [4] 98.2% | viability [5] 94.2% | inhibition [6] 1.82% | RAM network inhibition [7] 1.05%

COc1ccc(-c2noc(Cc3ccccc3OC)n2)cc1
inactive: growth inhibition [1] -15.1% | growth inhibition [2] -10.5% | viability increase [3] 1.93% | viability [4] 94% | viability [5] 83.7% | inhibition [6] 1.83% | RAM network inhibition [7] 1.94%

COc1ccc(OC)c(CN2CCN(c3ccccc3OC)CC2)c1
inactive: growth inhibition [1] -7.27% | growth inhibition [2] -8.51% | viability increase [3] -0.4% | viability [4] 61.2% | viability [5] 71.6% | inhibition [6] 1.86% | RAM network inhibition [7] 5.18%

COc1ccc(C/C(N)=N/n2cnnc2)cc1
inactive: growth inhibition [1] 2.64% | growth inhibition [2] -3.72% | viability increase [3] 0.39% | viability [4] 100% | viability [5] 106% | inhibition [6] 0.64% | RAM network inhibition [7] 3.02%

Cc1cc(C)cc(N(CC(=O)N2CCN(Cc3ccccc3)CC2)S(=O)(=O)c2c(C)noc2C)c1
inactive: growth inhibition [1] -13.5% | growth inhibition [2] -29.5% | viability increase [3] -4.22% | viability [4] 101% | viability [5] 96.9% | inhibition [6] 1.84% | RAM network inhibition [7] 3.45%
